According to ChEMBL document CHEMBL5338759, “N-Phenyl-1-(phenylsulfonyl)-1H-1,2,4-triazol-3-amine as a New Class of HIV-1 Non-nucleoside Reverse Transcriptase Inhibitor” (J Med Chem, 2023):
Active and inactive are the calls of the source. The calls are words filed in the database; no cut-off is given here.

Columns and labels:
[1] = test system: Human immunodeficiency virus 1; experiment: Antiviral activity against wild type HIV1 IIIB infected in human TZM-bl cells; format: functional, organism-based; settings: Human immunodeficiency virus 1, IIIB
Procedure, shortened: (§1)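 TZM-bl cells (2x10⁵/mL) infected with HIV-1 IIIB grown in H9 cells, with 15 µg/mL DEAE-dextran; serial dilutions from 10 mM DMSO stocks, DMSO held constant (0.005% or 0.05%); 37°C, 5% CO₂, 48 hr; cells lysed, luciferase RLU read.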

[2] = test system: Human immunodeficiency virus 1; experiment: Antiviral activity against HIV1 harboring A17 mutant infected in human TZM-bl cells; format: functional, organism-based; settings: for EC50 / IC50: Human immunodeficiency virus 1, TZM-bl
Procedure, shortened: (§2)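 TZM-bl cells (2x10⁵/mL) were infected with mutant virus in the presence of 15 µg/mL DEAE-dextran. A17 (IIIB variant) was grown in H9 cells; the other mutants were NL4-3-based plasmids transfected into 293T cells, then expanded in H9 cells. Compounds were tested at 0.05–500 nM (DMSO constant within an assay) for 48 hr at 37°C. Read-out was luciferase RLU from lysed cells, with at least 6 replicates over multiple days.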

[3] = target: Human immunodeficiency virus type 1 reverse transcriptase (Human immunodeficiency virus 1, UniProt Q72547); experiment: Inhibition of HIV1 Reverse transcriptase incubated for 30 mins by fluorescence based analysis
[4] = test system: Human immunodeficiency virus 1; experiment: Antiviral activity against HIV1 harboring Y181C mutant infected in human TZM-bl cells; format: functional, organism-based; settings: Human immunodeficiency virus 1, TZM-bl; procedure, shortened: as §2
[5] = test system: Human immunodeficiency virus 1; experiment: Antiviral activity against HIV1 harboring L100I/K103N double mutant infected in human TZM-bl cells; format: functional, organism-based; settings: Human immunodeficiency virus 1, TZM-bl
[6] = test system: Human immunodeficiency virus 1; experiment: Antiviral activity against HIV1 harboring K103N mutant infected in human TZM-bl cells; format: functional, organism-based; settings: Human immunodeficiency virus 1, TZM-bl; procedure, shortened: as §2
TZM [7] = experiment: Cytotoxicity against human TZM-bl cells assessed as reduction in cell viability by MTS assay; format: functional
[8] = Neurotoxicity in mouse primary neurons assessed as loss of MAP-2 intensity incubated for 48 hrs by imaging analysis; format: toxicity, cell-based; settings: neuron
Procedure, shortened: (§3)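 Primary E16 CD1 mouse cortex/hippocampus cultures (>95% neurons) treated at 20 days in vitro with 10X dilutions made in artificial CSF, final 0.1–10,000 nM, for 48 hr; fixed in methanol:acetic acid (97:3), stained for MAP-2; relative MAP-2 intensity and area quantified by image analysis, […] (±SD) fitted from dose response.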

[9] = Neurotoxicity in mouse primary neurons assessed as loss of MAP-2 area incubated for 48 hrs by imaging analysis; format: toxicity, cell-based; settings: neuron; procedure, shortened: as §3
[10] = test system: Human immunodeficiency virus; experiment: Antiviral activity against wild type HIV IIIB infected in human TZM-bl cells; format: functional, organism-based; settings: Human immunodeficiency virus 1, IIIB; procedure, shortened: as §1
Neuron [11] = experiment: Induction of calcium accumulation at acute phase in primary mouse neuron at 1 uM; format: functional, cell-based
Procedure, shortened: (§4)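 Primary E16 CD1 mouse cortex/hippocampus neurons on coverslips, 14–18 days in vitro, loaded 30 min with 2 µM Fluo-4 AM in aCSF; three baseline images, then compound or vehicle in aCSF added at 1 µM final. Baseline fluorescence subtracted; changes averaged over all cells from at least triplicate runs, acute and delayed phases.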

TZM [12] = experiment: Cytotoxicity against human TZM-bl cells assessed as reduction in viability incubated for 48 hrs by CellTiter-Blue cell viability assay
[13] = Neurotoxicity in mouse primary neurons assessed as loss of MAP-2 intensity at 0.0001 to 10 uM incubated for 48 hrs by semi-quantitative analysis; settings: neuron
[14] = Selectivity ratio of IC50 for antiviral activity against wild type HIV1 IIIB infected in human TZM-bl cells to IC50 for antiviral activity against HIV1 harboring A17 mutant infected in human TZM-bl cells; format: toxicity, cell-based; settings: human immunodeficiency virus 1
Procedure, shortened: (§5)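 TZM-bl cells (2x10⁵/mL) with 15 µg/mL DEAE-dextran were infected with HIV-1 IIIB, A17 (K103N/Y181C) IIIB variant, or NL4-3-based NNRTI-resistant mutants. Compound was present at 0.05–500 nM (DMSO held constant, 0.005% or 0.05%) for 48 hr at 37°C, 5% CO₂.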

[15] = Selectivity ratio of IC50 for antiviral activity against wild type HIV1 IIIB infected in human TZM-bl cells to IC50 for antiviral activity against HIV1 harboring Y181C mutant infected in human TZM-bl cells; format: toxicity, cell-based; settings: human immunodeficiency virus 1; procedure, shortened: as §5
[16] = Selectivity ratio of IC50 for antiviral activity against wild type HIV1 IIIB infected in human TZM-bl cells to IC50 for antiviral activity against HIV1 harboring L100I/K103N double mutant infected in human TZM-bl cells; format: toxicity, cell-based; settings: human immunodeficiency virus 1; procedure, shortened: as §5
[17] = Selectivity ratio of IC50 for antiviral activity against wild type HIV1 IIIB infected in human TZM-bl cells to IC50 for antiviral activity against HIV1 harboring K103N mutant infected in human TZM-bl cells; format: toxicity, cell-based; settings: human immunodeficiency virus 1; procedure, shortened: as §5
[18] = Selectivity index, ratio of CC50 for cytotoxicity against human TZM-bl cells assessed as reduction in cell viability by MTS assay to EC50 for antiviral activity against wild type HIV1 IIIB infected in human TZM-bl cells; format: toxicity, cell-based; settings: read-out: Ratio CC50/EC50
[19] = Selectivity index, ratio of CC50 for cytotoxicity against human TZM-bl cells assessed as reduction in cell viability by MTS assay to EC50 for antiviral activity against HIV1 harboring A17 mutant infected in human TZM-bl cells; format: toxicity, cell-based; settings: read-out: Ratio CC50/EC50
[20] = Safety index, ratio of TC10 for neurotoxicity in mouse primary neurons assessed as loss of MAP-2 intensity to EC50 for antiviral activity against wild type HIV1 IIIB infected in human TZM-bl cells; format: toxicity, cell-based; settings: mouse primary neurons, TZM-bl cells
Procedure, shortened: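 Primary neuronal cultures from cortex/hippocampus of E16 CD1 mouse embryos (>95% neurons). Cells were then methanol:acetic acid-fixed and MAP-2 stained, and intensity was image-quantified. S-index = TC10/(100×EC50 vs HIV-1 IIIB in TZM-bl).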

Neuron [21] = experiment: Induction of calcium accumulation at delayed phase in primary mouse neuron at 1 uM; format: functional, cell-based; procedure, shortened: as §4

`CC(=O)Nc1nc(C)c(S(=O)(=O)n2nc(Nc3cc(Cl)c(Cl)cc3Cl)nc2N)s1` gave an EC50 [1] of over 1000 nM and an EC50 [2] of over 1000 nM.
In the case of `N#CCc1ccc2c(S(=O)(=O)n3nc(Nc4ccc(C#N)c(Cl)c4)nc3N)cccc2c1`, the EC50 [1] is reported as 0.598 nM and the EC50 [2] is reported as 153 nM.
Work on `Cc1cc(/C=C/C#N)cc(C)c1Nc1ccnc(Nc2ccc(C#N)cc2)n1` [RILPIVIRINE] yielded an IC50 [3] of 160 nM, an IC50 [1] of 0.33 nM and an IC50 [2] of 0.8 nM. For the same molecule, the IC50 [4] was 1.3 nM, the IC50 [5] was 14 nM and the IC50 [6] was 1.3 nM. For the same molecule, the CC50 (TZM [7]) was over 5 µM, the TC10 [8] was 0.93 µM and the TC10 [9] was 0.6 µM. The IC50 [10] was 0.35 nM, the Activity (Neuron [11]) was “inactive” and the CC50 (TZM [12]) was over 5 µM. For the same molecule, the Activity [13] was “Non-Toxic”.
Molecule `N#Cc1ccc(Nc2nc(N)n(S(=O)(=O)c3cccc4cc(C#N)ccc34)n2)cc1` has an IC50 [3] of 700 nM, an IC50 [1] of 0.23 nM and an IC50 [2] of 55 nM. The IC50 [4] was 18 nM, the IC50 [5] was 1500 nM and the IC50 [6] was 8.8 nM. The “Ratio IC50” value [14] was 240, the “Ratio IC50” value [15] was 80 and the “Ratio IC50” value [16] was 6700. For the same molecule, the “Ratio IC50” value [17] was 39, the CC50 (TZM [7]) was 7.8 µM and the selectivity ratio [18] was 22000. It also gave a selectivity ratio [19] of 160, a TC10 [8] of 0.17 µM and a selectivity ratio [20] of 5.4. For the same molecule, the TC10 [9] was 0.05 µM, the IC50 [10] was 0.32 nM and the CC50 (TZM [12]) was 7.8 µM. For the same molecule, the Activity [13] was “Non-Toxic”.
In the case of `Nc1nc(Nc2ccc(Cl)cc2)n(S(=O)(=O)c2ccc(Cl)s2)n1`, the EC50 [1] is reported as under 100 nM and the Activity [2] is reported as “inactive”.
For `N#Cc1ccc2c(S(=O)(=O)n3nc(Nc4ccc(C#N)c(Cl)c4)nc3N)cccc2c1`, the EC50 [1] was 0.42 nM, the EC50 [2] was 39.6 nM and the CC50 (TZM [7]) was 6 µM. For the same molecule, the selectivity ratio [18] was 17000 and the selectivity ratio [19] was 240.
`CN(C)c1cccc2c(S(=O)(=O)n3nc(Nc4ccc(Cl)cc4)nc3N)cccc12` gave an EC50 [1] of 10.6 nM and an EC50 [2] of over 1000 nM.
For `Nc1nc(Nc2ccc(Cl)cc2)n(S(=O)(=O)c2cnn(-c3ccc(C(F)(F)F)cn3)c2)n1`, the EC50 [1] was under 100 nM and the Activity [2] was “inactive”.
In the case of `Cn1cnc(S(=O)(=O)n2nc(N)nc2Nc2ccc(Cl)cc2)c1`, the EC50 [1] is reported as under 100 nM and the Activity [2] is reported as “inactive”.
With `Cc1nc(C)c(S(=O)(=O)n2nc(Nc3ccc(C#N)c(Cl)c3)nc2N)s1` the EC50 [1] was 0.879 nM and the EC50 [2] was 306 nM.
In the case of `Nc1nc(Nc2ccc(Cl)cc2)nn1S(=O)(=O)c1ccc2ccccc2c1`, the IC50 [3] is reported as 280 nM, the Activity (TZM [7]) is reported as “inactive” and the TC10 [8] is reported as 6.1 µM. The selectivity ratio [20] was 6.5, the IC50 [10] was 9.3 nM and the Activity [13] was “Non-Toxic”.
Molecule `N#Cc1ccc2c(S(=O)(=O)n3nc(Nc4ccc(C#N)c(C#N)c4)nc3N)cccc2c1` has an IC50 [3] of 350 nM, an EC50 [1] of 0.21 nM and an IC50 [2] of 1.3 nM. For the same molecule, the IC50 [4] was 3.7 nM, the IC50 [5] was 1050 nM and the IC50 [6] was 5.9 nM. For the same molecule, the “Ratio IC50” value [14] was 41, the “Ratio IC50” value [15] was 140 and the “Ratio IC50” value [16] was 3500. The “Ratio IC50” value [17] was 8.9, the CC50 (TZM [7]) was 28 µM and the selectivity ratio [18] was 130000. The selectivity ratio [19] was 570, the TC10 [8] was 4.5 µM and the selectivity ratio [20] was 140. For the same molecule, the IC50 [10] was 0.32 nM, the CC50 (TZM [12]) was 27 µM and the Activity [13] was “Non-Toxic”.
Molecule `N#Cc1ccc(Nc2nc(N)n(S(=O)(=O)c3c(Cl)nc4sccn34)n2)cc1` has an EC50 [1] of 1.77 nM and an EC50 [2] of 705 nM.
For `O=C1Nc2ccc(Cl)cc2[C@@](C#CC2CC2)(C(F)(F)F)O1` [EFAVIRENZ], the EC50 [1] was 0.68 nM, the EC50 [2] was 18 nM and the CC50 (TZM [7]) was over 5 µM. For the same molecule, the TC10 [9] was 0.07 µM, the IC50 [10] was 0.66 nM and the Activity (Neuron [21]) was “Active”. For the same molecule, the Activity (Neuron [11]) was “inactive” and the Activity [13] was “Non-Toxic”.
In the case of `Cc1cc(C)c(S(=O)(=O)n2nc(Nc3ccc(Cl)cc3)nc2N)c(C)c1`, the EC50 [1] is reported as 32 nM.
Molecule `N#C/C=C/c1ccc2c(S(=O)(=O)n3nc(Nc4ccc(CC#N)cc4)nc3N)cccc2c1` has an EC50 [1] of 0.22 nM, an EC50 [2] of 24.5 nM and a CC50 (TZM [7]) of 0.91 µM. It also gave a selectivity ratio [18] of 4100.
